Measured values reported in ChEMBL document CHEMBL3045565, “Microwave synthesis, characterization and bio-efficacy evaluation of novel chalcone based 6-carbethoxy-2-cyclohexen-1-one and 2H-indazol-3-ol derivatives” (Eur J Med Chem, 2013).
In brackets after ≈: the same amount, converted by molar mass.

The compounds below were run on Radical scavenging activity (assay: Antioxidant activity assessed as DPPH free radical scavenging activity at 300 ug/mL after 20 min by UV-Vis spectrophotometric analysis). Details: not given.
Type: functional
Summary of the method: (§1)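 DPPH radical scavenging: samples were held at room temperature for 20 min in the dark, and absorbance was read at 517 nm. The control contained DMSO without compound, and methanol was used for baseline correction. Scavenging percentage was calculated from the absorbances.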

Row | Structure (SMILES) | Activity [%]
1 | COc1ccc(C2CC(c3ccc(C)cc3)=Cc3n[nH]c(O)c32)cc1OC (stereo not drawn) | 91.6
2 | COc1ccc(C2CC(c3ccc(Cl)cc3)=Cc3n[nH]c(O)c32)cc1 (stereo not drawn) | 89.7

The compounds below were run on Radical scavenging activity (assay: Antioxidant activity assessed as DPPH free radical scavenging activity at 400 ug/mL after 20 min by UV-Vis spectrophotometric analysis). Details: not given.
Type: functional
Summary of the method: as §1

Row | Structure (SMILES) | Activity [%]
3 | COc1ccc(C2CC(c3ccc(C)cc3)=Cc3n[nH]c(O)c32)cc1OC (stereo not drawn) | 91.7
4 | COc1ccc(C2CC(c3ccc(Cl)cc3)=Cc3n[nH]c(O)c32)cc1 (stereo not drawn) | 89.8

Each compound was assayed on Radical scavenging activity (assay: Antioxidant activity assessed as DPPH free radical scavenging activity at 10 ug/mL after 20 min by UV-Vis spectrophotometric analysis). Details: not given.
Type: functional
Summary of the method: as §1

Row | Structure (SMILES) | Activity [%]
5 | COc1ccc(C2CC(c3ccc(C)cc3)=Cc3n[nH]c(O)c32)cc1OC (stereo not drawn) | 15
6 | COc1ccc(C2CC(c3ccc(Cl)cc3)=Cc3n[nH]c(O)c32)cc1 (stereo not drawn) | 13.9

Each compound was assayed on Radical scavenging activity (assay: Antioxidant activity assessed as DPPH free radical scavenging activity at 200 ug/mL after 20 min by UV-Vis spectrophotometric analysis). Details: not given.
Type: functional
Summary of the method: as §1

Row | Structure (SMILES) | Activity [%]
7 | COc1ccc(C2CC(c3ccc(C)cc3)=Cc3n[nH]c(O)c32)cc1OC (stereo not drawn) | 91.4
8 | COc1ccc(C2CC(c3ccc(Cl)cc3)=Cc3n[nH]c(O)c32)cc1 (stereo not drawn) | 91.2

The compounds below were run on Radical scavenging activity (assay: Antioxidant activity assessed as DPPH free radical scavenging activity at 80 ug/mL after 20 min by UV-Vis spectrophotometric analysis). Details: not given.
Type: functional
Summary of the method: as §1

Row | Structure (SMILES) | Activity [%]
9 | COc1ccc(C2CC(c3ccc(C)cc3)=Cc3n[nH]c(O)c32)cc1OC (stereo not drawn) | 80.3
10 | COc1ccc(C2CC(c3ccc(Cl)cc3)=Cc3n[nH]c(O)c32)cc1 (stereo not drawn) | 86.4

What follows are compounds tested on Dickeya chrysanthemi (assay: Antibacterial activity against Erwinia chrysanthemi ITCC B-40 assessed as as growth inhibition after 24 hr by broth dilution method). Details: ITCC B-40, 24 h.
Type: functional
Summary of the method: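 Broth dilution, with streptomycin as the standard. MIC was taken as the lowest concentration giving more than 90% bacterial inhibition.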

Row | Structure (SMILES) | MIC [µg/mL]
11 | CCOC(=O)C1C(=O)C=C(c2ccccc2)CC1c1ccc(OC)cc1 (stereo not drawn) | 5.9 (≈ 16.8 µM)

Each compound was assayed on Pseudomonas aeruginosa (assay: Antibacterial activity against Pseudomonas aeruginosa MTCC 2581 assessed as growth inhibition at 100 ug/disk after 24 hr by disk diffusion method). Details: MTCC 2581, 24 h, read-out: DIZ.
Type: functional
Summary of the method: (§2)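 Disk diffusion on nutrient agar. Strains kept on NA slants at 37 °C and subcultured in nutrient broth before testing. A log-phase culture was spread on solidified medium, and sterile disks were loaded with compound from DMSO stock. DMSO served as control, with commercial antibiotics for reference. Plates ran 24 h at 37 °C, and inhibition zones (mm) were read in quadruplicate.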

Row | Structure (SMILES) | zone of inhibition at 100 µg/disc [mm]
12 | CCOC(=O)C1C(=O)C=C(c2ccccc2)CC1c1ccc(OC)cc1 (stereo not drawn) | 0
13 | COc1ccc(C2CC(c3ccc(C)cc3)=Cc3n[nH]c(O)c32)cc1OC (stereo not drawn) | 0
14 | COc1ccc(C2CC(c3ccc(Cl)cc3)=Cc3n[nH]c(O)c32)cc1 (stereo not drawn) | 0

The compounds below were run on Radical scavenging activity (assay: Antioxidant activity assessed as DPPH free radical scavenging activity after 20 min by UV-Vis spectrophotometric analysis). Details: not given.
Type: functional
Set-up: concentration or dose not given beside the values
Summary of the method: as §1

Row | Structure (SMILES) | Activity [%] | IC50 [µg/mL]
15 | CCOC(=O)C1C(=O)C=C(c2ccccc2)CC1c1ccc(OC)cc1 (stereo not drawn) | 2.69 | –
16 | COc1ccc(C2CC(c3ccc(C)cc3)=Cc3n[nH]c(O)c32)cc1OC (stereo not drawn) | 62.6 | 33.12 (≈ 91.4 µM)
17 | COc1ccc(C2CC(c3ccc(Cl)cc3)=Cc3n[nH]c(O)c32)cc1 (stereo not drawn) | 43.2 | 42.34 (≈ 120 µM)

These compounds were tested on Bacillus thuringiensis (assay: Antibacterial activity against Bacillus thuringiensis MTCC 6941 assessed as growth inhibition at 100 ug/disk after 24 hr by disk diffusion method). Details: MTCC 6941, 24 h, read-out: DIZ.
Type: functional
Summary of the method: as §2

Row | Structure (SMILES) | zone of inhibition at 100 µg/disc [mm]
18 | CCOC(=O)C1C(=O)C=C(c2ccccc2)CC1c1ccc(OC)cc1 (stereo not drawn) | 0
19 | COc1ccc(C2CC(c3ccc(C)cc3)=Cc3n[nH]c(O)c32)cc1OC (stereo not drawn) | 0
20 | COc1ccc(C2CC(c3ccc(Cl)cc3)=Cc3n[nH]c(O)c32)cc1 (stereo not drawn) | 0

The compounds below were run on Radical scavenging activity (assay: Antioxidant activity assessed as DPPH free radical scavenging activity at 40 ug/mL after 20 min by UV-Vis spectrophotometric analysis). Details: not given.
Type: functional
Summary of the method: as §1

Row | Structure (SMILES) | Activity [%]
21 | COc1ccc(C2CC(c3ccc(C)cc3)=Cc3n[nH]c(O)c32)cc1OC (stereo not drawn) | 62.6
22 | COc1ccc(C2CC(c3ccc(Cl)cc3)=Cc3n[nH]c(O)c32)cc1 (stereo not drawn) | 43.2

The compounds below were run on Radical scavenging activity (assay: Antioxidant activity assessed as DPPH free radical scavenging activity at 20 ug/mL after 20 min by UV-Vis spectrophotometric analysis). Details: not given.
Type: functional
Summary of the method: as §1

Row | Structure (SMILES) | Activity [%]
23 | COc1ccc(C2CC(c3ccc(C)cc3)=Cc3n[nH]c(O)c32)cc1OC (stereo not drawn) | 25.9
24 | COc1ccc(C2CC(c3ccc(Cl)cc3)=Cc3n[nH]c(O)c32)cc1 (stereo not drawn) | 21.7

What follows are compounds tested on Xanthomonas oryzae (assay: Antibacterial activity against Xanthomonas oryzae ITCC B-47 assessed as as growth inhibition at 100 ug/disk after 24 hr by disk diffusion method). Details: ITCC B-47, 24 h, read-out: DIZ.
Type: functional

Row | Structure (SMILES) | zone of inhibition at 100 µg/disc [mm]
25 | CCOC(=O)C1C(=O)C=C(c2ccccc2)CC1c1ccc(OC)cc1 (stereo not drawn) | 0
26 | COc1ccc(C2CC(c3ccc(C)cc3)=Cc3n[nH]c(O)c32)cc1OC (stereo not drawn) | 0
27 | COc1ccc(C2CC(c3ccc(Cl)cc3)=Cc3n[nH]c(O)c32)cc1 (stereo not drawn) | 0

The compounds below were run on Klebsiella pneumoniae (assay: Antibacterial activity against Klebsiella pneumoniae MTCC 7028 assessed as growth inhibition at 100 ug/disk after 24 hr by disk diffusion method). Details: MTCC 7028, 24 h, read-out: DIZ.
Type: functional
Summary of the method: as §2

Row | Structure (SMILES) | zone of inhibition at 100 µg/disc [mm]
28 | CCOC(=O)C1C(=O)C=C(c2ccccc2)CC1c1ccc(OC)cc1 (stereo not drawn) | 0
29 | COc1ccc(C2CC(c3ccc(C)cc3)=Cc3n[nH]c(O)c32)cc1OC (stereo not drawn) | 0
30 | COc1ccc(C2CC(c3ccc(Cl)cc3)=Cc3n[nH]c(O)c32)cc1 (stereo not drawn) | 0

Each compound was assayed on Rhizoctonia solani (assay: Antifungal activity against Rhizoctonia solani ITCC 5563 by food poisoning method). Details: not given.
Type: functional
Summary of the method: (§3)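 Poisoned food technique on PDA at several concentrations. A 5 mm mycelial plug from the growing edge of a 2-week-old colony was placed inoculum-side down at the plate centre. Plates incubated at 27 °C until control growth was nearly complete. Colony diameter measured, percent inhibition calculated against control, LC50 derived. Four replicates per treatment.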

Row | Structure (SMILES) | LC50 [µg/mL]
31 | CCOC(=O)C1C(=O)C=C(c2ccccc2)CC1c1ccc(OC)cc1 (stereo not drawn) | 116 (≈ 331 µM)
32 | COc1ccc(C2CC(c3ccc(C)cc3)=Cc3n[nH]c(O)c32)cc1OC (stereo not drawn) | 861 (≈ 2380 µM)
33 | COc1ccc(C2CC(c3ccc(Cl)cc3)=Cc3n[nH]c(O)c32)cc1 (stereo not drawn) | 587 (≈ 1660 µM)

These compounds were tested on Athelia rolfsii (assay: Antifungal activity against Athelia rolfsii ITCC 6181 by food poisoning method). Details: Agroathelia rolfsii.
Type: functional
Summary of the method: as §3

Row | Structure (SMILES) | LC50 [µg/mL]
34 | CCOC(=O)C1C(=O)C=C(c2ccccc2)CC1c1ccc(OC)cc1 (stereo not drawn) | 347 (≈ 990 µM)
35 | COc1ccc(C2CC(c3ccc(C)cc3)=Cc3n[nH]c(O)c32)cc1OC (stereo not drawn) | 939 (≈ 2590 µM)
36 | COc1ccc(C2CC(c3ccc(Cl)cc3)=Cc3n[nH]c(O)c32)cc1 (stereo not drawn) | 941 (≈ 2670 µM)

The compounds below were run on Radical scavenging activity (assay: Antioxidant activity assessed as DPPH free radical scavenging activity at 100 ug/mL after 20 min by UV-Vis spectrophotometric analysis). Details: not given.
Type: functional
Summary of the method: as §1

Row | Structure (SMILES) | Activity [%]
37 | COc1ccc(C2CC(c3ccc(C)cc3)=Cc3n[nH]c(O)c32)cc1OC (stereo not drawn) | 81.8
38 | COc1ccc(C2CC(c3ccc(Cl)cc3)=Cc3n[nH]c(O)c32)cc1 (stereo not drawn) | 89.9

The compounds below were run on Radical scavenging activity (assay: Antioxidant activity assessed as DPPH free radical scavenging activity at 500 ug/mL after 20 min by UV-Vis spectrophotometric analysis). Details: not given.
Type: functional
Summary of the method: as §1

Row | Structure (SMILES) | Activity [%]
39 | COc1ccc(C2CC(c3ccc(C)cc3)=Cc3n[nH]c(O)c32)cc1OC (stereo not drawn) | 91
40 | COc1ccc(C2CC(c3ccc(Cl)cc3)=Cc3n[nH]c(O)c32)cc1 (stereo not drawn) | 90

Each compound was assayed on Staphylococcus aureus (assay: Antibacterial activity against Staphylococcus aureus MTCC 3160 assessed as growth inhibition at 100 ug/disk after 24 hr by disk diffusion method). Details: MTCC 3160, 24 h, read-out: DIZ.
Type: functional
Summary of the method: as §2

Row | Structure (SMILES) | zone of inhibition at 100 µg/disc [mm]
41 | CCOC(=O)C1C(=O)C=C(c2ccccc2)CC1c1ccc(OC)cc1 (stereo not drawn) | 0
42 | COc1ccc(C2CC(c3ccc(C)cc3)=Cc3n[nH]c(O)c32)cc1OC (stereo not drawn) | 0
43 | COc1ccc(C2CC(c3ccc(Cl)cc3)=Cc3n[nH]c(O)c32)cc1 (stereo not drawn) | 0

What follows are compounds tested on Radical scavenging activity (assay: Antioxidant activity assessed as DPPH free radical scavenging activity at 60 ug/mL after 20 min by UV-Vis spectrophotometric analysis). Details: not given.
Type: functional
Summary of the method: as §1

Row | Structure (SMILES) | Activity [%]
44 | COc1ccc(C2CC(c3ccc(C)cc3)=Cc3n[nH]c(O)c32)cc1OC (stereo not drawn) | 78.5
45 | COc1ccc(C2CC(c3ccc(Cl)cc3)=Cc3n[nH]c(O)c32)cc1 (stereo not drawn) | 68.7

What follows are compounds tested on Dickeya chrysanthemi (assay: Antibacterial activity against Erwinia chrysanthemi ITCC B-40 assessed as as growth inhibition at 100 ug/disk after 24 hr by disk diffusion method). Details: ITCC B-40, 24 h, read-out: DIZ.
Type: functional
Summary of the method: as §2

Row | Structure (SMILES) | zone of inhibition at 100 µg/disc [mm]
46 | CCOC(=O)C1C(=O)C=C(c2ccccc2)CC1c1ccc(OC)cc1 (stereo not drawn) | 15
47 | COc1ccc(C2CC(c3ccc(C)cc3)=Cc3n[nH]c(O)c32)cc1OC (stereo not drawn) | 0
48 | COc1ccc(C2CC(c3ccc(Cl)cc3)=Cc3n[nH]c(O)c32)cc1 (stereo not drawn) | 0

What follows are compounds tested on Bacillus pumilus (assay: Antibacterial activity against Bacillus pumilus MTCC 2466 assessed as growth inhibition at 100 ug/disk after 24 hr by disk diffusion method). Details: MTCC 2466, 24 h, read-out: DIZ.
Type: functional
Summary of the method: as §2

Row | Structure (SMILES) | zone of inhibition at 100 µg/disc [mm]
49 | CCOC(=O)C1C(=O)C=C(c2ccccc2)CC1c1ccc(OC)cc1 (stereo not drawn) | 0
50 | COc1ccc(C2CC(c3ccc(C)cc3)=Cc3n[nH]c(O)c32)cc1OC (stereo not drawn) | 0
51 | COc1ccc(C2CC(c3ccc(Cl)cc3)=Cc3n[nH]c(O)c32)cc1 (stereo not drawn) | 0
